# A selection: hits, their analogues and other compounds. The true share with any hit is near 2.3%.
# TRPC6 inhibitor = mouse TRPC6 channel inhibitors, primary screen, cell-based, HEK293, membrane potential dye. 1.1% of 310,000 active. B-score at 10 µM. ACh-evoked depolarization; active compounds read low. Short transient receptor potential channel 6 (Mus musculus), Q61143;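 active means B-score under library mean minus 3 SD, initial fluorescence not abnormally high, positive integrated signal ratio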;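 further: B-score derived from integrated fluorescence ratio over the kinetic read; more negative B-score means stronger inhibition of depolarization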
# TRPC4 PAM = positive allosteric modulators of TRPC4, primary screen, cell-based, mouse TRPC4beta, HEK293 mu-opioid, Fluo-4 calcium; Short transient receptor potential channel 4 (Mus musculus), Q9QUQ5; DAMGO EC20, Fluo-4 Ca2+ flux; active compounds read high; B-score at 10 µM; 0.42% of 310,000 active; AID 2227, 2009;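 active means B-score of calcium response area above 5 SD of library B-scores, with initial fluorescence ratio within 5 SD of library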;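 further: B-score of integrated fluorescence ratio over time as area under calcium response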
# Target sequence (Q9QUQ5 whole entry, looked up): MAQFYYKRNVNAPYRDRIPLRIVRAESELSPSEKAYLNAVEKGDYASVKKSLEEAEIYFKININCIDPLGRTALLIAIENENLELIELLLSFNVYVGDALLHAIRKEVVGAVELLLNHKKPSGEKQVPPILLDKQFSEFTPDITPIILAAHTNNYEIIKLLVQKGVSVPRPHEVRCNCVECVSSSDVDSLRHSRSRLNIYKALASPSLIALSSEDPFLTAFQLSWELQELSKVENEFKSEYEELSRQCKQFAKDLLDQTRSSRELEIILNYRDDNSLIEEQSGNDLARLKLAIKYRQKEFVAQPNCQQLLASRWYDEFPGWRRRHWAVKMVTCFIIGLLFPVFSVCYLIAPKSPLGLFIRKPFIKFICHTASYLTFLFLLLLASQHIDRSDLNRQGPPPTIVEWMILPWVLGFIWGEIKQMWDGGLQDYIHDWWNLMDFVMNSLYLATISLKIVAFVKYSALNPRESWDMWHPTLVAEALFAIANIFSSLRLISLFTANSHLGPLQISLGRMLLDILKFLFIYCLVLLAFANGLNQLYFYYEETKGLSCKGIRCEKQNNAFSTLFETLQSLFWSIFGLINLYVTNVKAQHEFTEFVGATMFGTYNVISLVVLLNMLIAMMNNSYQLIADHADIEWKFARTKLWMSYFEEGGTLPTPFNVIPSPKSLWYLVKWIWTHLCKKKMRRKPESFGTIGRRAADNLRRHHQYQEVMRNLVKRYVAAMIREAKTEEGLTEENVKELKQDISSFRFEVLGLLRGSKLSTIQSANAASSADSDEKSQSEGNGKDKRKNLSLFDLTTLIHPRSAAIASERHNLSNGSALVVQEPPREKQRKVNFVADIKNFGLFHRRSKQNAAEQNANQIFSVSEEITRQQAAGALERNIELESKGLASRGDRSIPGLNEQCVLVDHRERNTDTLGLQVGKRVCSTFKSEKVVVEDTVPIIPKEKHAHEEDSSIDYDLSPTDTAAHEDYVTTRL
# TRPC4 agonist = activators of mouse TRPC4 channel, primary screen, Fluo4 calcium, HEK293 TRPC4beta/mu-opioid cells; B-score at 10 µM; Short transient receptor potential channel 4 (Mus musculus), Q9QUQ5; Fluo4 calcium fluorescence; active compounds read high; 0.49% of 310,000 active;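 active means B-score above 5 SD of library B-scores, and initial fluorescence ratio not above library mean plus 5 SD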;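 further: positive B-score marks a calcium rise read as TRPC4 activation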
#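 Material: TRPC4beta and mu-opioid receptor HEK293 stable cells | Incubation: 45 min room-temperature Fluo4 loading, 110 s read | Detection: Kinetic Fluo4 calcium fluorescence | Measure: Integrated baseline-normalised fluorescence ratio, converted to per-well B score | Benchmarks: Low control buffer alone, high control maximal DAMGO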
# TRPC4 block = inhibitors of mouse TRPC4 channel, primary screen, Fluo4 calcium, HEK293 TRPC4beta/mu-opioid cells | 0.39% of 300,000 active | B-score at 10 µM | Short transient receptor potential channel 4 (Mus musculus), Q9QUQ5 | DAMGO-evoked Fluo4 calcium flux; active compounds read low;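 active means B-score over 3 SD under the library average, no early fluorescence shift, positive overall ratio signal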
#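 Assay system: TRPC4beta/mu-opioid receptor HEK293 cell line; compound dosing: single concentration per test compound; detection: Fluo4 Ca2+ flux fluorescence; evaluation: per-well B score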
# TRPC6 activator = mouse TRPC6 channel activators, primary screen, cell-based, HEK293, membrane potential dye; Short transient receptor potential channel 6 (Mus musculus), Q61143; HEK293-TRPC6 membrane potential dye fluorescence; active compounds read high; B-score at 10 µM; 0.13% of 310,000 active;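 active means B-score of the integrated fluorescence ratio above library mean plus 3 SD, and starting fluorescence ratio within library mean plus 5 SD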;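 further: higher score means more depolarization so channel activation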
# TRPC4 spec 2 = second check of whether TRPC6 inhibitors also affect mouse TRPC4; shares compounds with TRPC6 inhibitor; HEK293 TRPC4/MOR, membrane potential dye fluorescence; channel activated by saturating DAMGO dose; inhibition, % at 10 µM; 42% of 920 active;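 active means compounds whose fluorescence signal differed from control wells by over 3 SD, either direction, in both duplicate plates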
# TRPC4 spec = mouse TRPC4 modulation by TRPC6 hits, confirmation, selectivity assay for TRPC6 inhibitor project, cell-based, HEK293 TRPC4/mu-opioid, membrane potential dye. shares compounds with TRPC6 inhibitor. membrane potential fluorescence. activity change, negative = inhibition, % at 10 µM. 61% of 920 active. AID 2777, 2010;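 active means rise or fall in signal beyond 3 SD of buffer-only wells in both replicate plates, either sign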;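 further: integrated kinetic ratio of fluorescence range over baseline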
# HEK293 MPD ctr 2-1 = nonspecific membrane potential effects, parental HEK293, confirmation, counter-screen for TRPC6 inhibitor project, cell-based, second counter screen | shares compounds with TRPC6 inhibitor | parental HEK293 membrane potential dye fluorescence; maximal acetylcholine challenge after compound addition | signal change vs control, % at 10 µM | 31% of 920 active;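 active means membrane potential signal moving either way by over 3 SD of the maximum-effect control, in both duplicate plates, meaning non-specific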
# HEK293 MPD ctr-1 = membrane potential modulation in parental HEK293, confirmation, counter-screen for TRPC6 inhibitor project, cell-based. parental HEK293 membrane potential dye fluorescence. membrane potential signal change, % at 10 µM. 60% of 920 active. shares compounds with TRPC6 inhibitor;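 active means membrane potential signal shifting up or down by more than 3 SD of buffer-only wells, on both duplicate plates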
# HEK293 MPD ctr-2 = parental HEK293 membrane potential modulation, confirmation, counter-screen for TRPC6 modulator project, cell-based | shares compounds with TRPC6 inhibitor | membrane potential dye fluorescence | membrane potential signal change, % at 10 µM | 51% of 2,400 active | AID 488924, 2010;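 active means membrane potential signal moves up or down beyond 5 SD from buffer-only wells, on both duplicate plates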
# HEK293 MPD ctr 2-2 = second check of TRPC6 modulator effects in parental HEK293 cells. 14% of 2,400 active. AID 488926. shares compounds with TRPC6 inhibitor. inhibition, % at 10 µM. membrane potential dye fluorescence; after compound, maximal acetylcholine stimulation;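 active means membrane potential signal drops by more than 5 SD from the mean control signal, in both duplicate plates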;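 further: plate controls were acetylcholine ECmax control wells for no effect and buffer only wells for full effect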
# TRPC4 ctr mod = TRPC4 modulation by TRPC6 hit compounds, confirmation, selectivity assay for TRPC6 modulator project, cell-based, HEK293 TRPC4/mu-opioid, membrane potential dye, mouse | shares compounds with TRPC6 inhibitor | membrane potential fluorescence | percent change from control (negative = decrease, positive = increase), % at 10 µM | 69% of 2,400 active | AID 488927, 2010;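 active means membrane potential signal moved up or down beyond 5 SD of buffer control wells, in both duplicate plates, actives on both sides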;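 further: plate controls were assay buffer wells for no effect and DAMGO maximal-effect wells for full effect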
# TRPC4 ctr inh 2 = second selectivity test of TRPC6 modulators against mouse TRPC4; AID 488928; 55% of 2,400 active; shares compounds with TRPC6 inhibitor; inhibition, % at 10 µM; HEK293 TRPC4/mu-opioid, membrane potential dye fluorescence; stimulated with maximal-effect DAMGO;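 active means drop in membrane potential signal beyond 5 SD of the control wells in both duplicate plates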;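 further: TRPC4 counter screen for TRPC6 hits run under conditions tuned for TRPC6 not TRPC4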
# TRPC6 block conf = mouse TRPC6 channel inhibitors, confirmation, HEK293 cells, membrane potential dye, duplicate. shares compounds with TRPC6 inhibitor. ACh-evoked depolarization. inhibition, % at 10 µM. 43% of 3,300 active;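 active means fluorescence ratio falls more than 5 SD below the full-stimulation control mean, in both duplicate runs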;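 further: integrated fluorescence ratio of peak minus minimum over baseline after agonist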
# TRPC6 act confirm = mouse TRPC6 channel activators, confirmation, HEK293 cells, membrane potential dye, duplicate; activation, % at 10 µM; shares compounds with TRPC6 inhibitor; AID 488961, 2010; HEK293-TRPC6 membrane potential dye fluorescence, FDSS; 11% of 2,800 active;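 active means ratio signal rise beyond 5 SD above unstimulated control wells' mean, seen in both duplicate runs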;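 further: plate controls were buffer EC0 wells for no effect and acetylcholine ECmax response for full effect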
# * marks the source's active call; other numbers are inactive results; i = inactive; · = no result shown.
SMILES,TRPC6 inhibitor,TRPC4 PAM,TRPC4 agonist,TRPC4 block,TRPC6 activator,HEK293 MPD ctr-2,HEK293 MPD ctr 2-2,TRPC4 ctr mod,TRPC4 ctr inh 2,TRPC6 block conf,TRPC6 act confirm,others
CN(C)C(CNC(=O)c1cc(Br)ccc1Cl)c1ccco1 (stereo not drawn),i,i,i,i,i,·,·,·,·,·,·,
CN(C)c1ccc2c3c(ccc(N(C)C)c13)C(=O)OC2,-6*,i,i,i,i,-408%*,i,-68%*,44%*,i,i,
O=C(CN1CCCCC1)N1c2ccccc2CCc2ccccc21,-6.5*,i,i,i,i,100%*,i,17%*,i,i,·,
N#CCCN(C(=O)COC(=O)C1CCN(S(=O)(=O)c2cccs2)CC1)c1ccccc1,i,i,i,i,i,·,·,·,·,·,·,
O=C(Nc1c(Cl)ccc2nsnc12)c1ccc([N+](=O)[O-])o1,i,i,i,i,i,·,·,·,·,·,·,
CCCCN(CCCC)CCCNC(=O)C12CN(Cc3ccccc3)CC1C(c1cccc([N+](=O)[O-])c1)=NO2 (stereo not drawn),-7.5*,i,i,i,i,·,·,·,·,i,i,TRPC4 spec 2=60%*;TRPC4 spec=i;HEK293 MPD ctr 2-1=i;HEK293 MPD ctr-1=i
CCN(c1ccccc1)S(=O)(=O)c1cccc(C(=O)N2CCN(S(=O)(=O)c3ccccc3)CC2)c1,-11*,i,i,i,i,·,·,·,·,i,·,TRPC4 spec 2=i;TRPC4 spec=i;HEK293 MPD ctr 2-1=i;HEK293 MPD ctr-1=i
O=C(NC1CCN(Cc2ccccc2)CC1)c1cccc(S(=O)(=O)Nc2ccc(Br)cc2)c1,i,i,i,i,i,·,·,·,·,·,·,
CCCCN(C)C(=O)C1CCN(c2ccc(S(=O)(=O)N3CCOCC3)cc2[N+](=O)[O-])CC1,i,i,i,i,i,·,·,·,·,·,·,
CN(C)CCCN(C(=O)c1ccc(C(=O)c2ccccc2)cc1)c1nc2cc3c(cc2s1)OCO3,i,i,i,i,i,·,·,·,·,·,·,
CN1CCc2c(sc3c2c(=O)n(-c2ccccc2)c2nncn32)C1,-5.9*,i,i,i,i,-101%*,i,-20%*,i,i,i,
Cc1cccc2sc(N(CCCN(C)C)C(=O)c3ccc4ncsc4c3)nc12,-5*,i,i,i,i,i,i,i,78%*,45%*,i,
COc1ccc2[nH]cc(CCNC(=O)CS(=O)(=O)Cc3ccccc3)c2c1,i,i,i,i,i,·,·,·,·,·,·,
COc1ccc(Nc2ccc3c(c2)=NC2(CCCCC2)[N+]=3[O-])cc1,i,i,i,i,i,·,·,·,·,·,·,
CC(=O)N1CCc2cc(S(=O)(=O)CCC(=O)NCCc3ccc(Cl)cc3)ccc21,i,i,i,i,i,·,·,·,·,·,·,
CCOC(=O)c1c(-c2ccccc2)nnn1-c1nc(OCC)nc(N2CCCCC2)n1,i,i,i,i,16*,354%*,i,91%*,i,i,176%*,
COc1ccc(C(C(=O)NCc2ccc(F)cc2)N(Cc2cccnc2)C(=O)c2snc(C(N)=O)c2N)cc1 (stereo not drawn),i,i,i,i,i,·,·,·,·,·,·,
O=C(CSc1nnc(-c2ccccc2)c(-c2ccccc2)n1)NC1CCS(=O)(=O)C1 (stereo not drawn),i,i,i,i,i,·,·,·,·,·,·,
COc1ccc(-c2csc3nc(C)nc(N4CCC(C)CC4)c23)cc1OC,-6.6*,23*,i,i,i,·,·,·,·,59%*,·,TRPC4 spec 2=i;TRPC4 spec=3.6%*;HEK293 MPD ctr 2-1=i;HEK293 MPD ctr-1=2.4%*
Cc1ccc(OCCCCN2CCC(C)CC2)c(Br)c1,i,i,i,i,i,·,·,·,·,·,·,
c1csc(Cc2nc3ccccc3[nH]2)c1,-14*,i,i,i,i,i,i,i,i,i,i,
Cc1ccc(NC(=O)c2cc(NC(=O)c3ccco3)ccc2N2CCOCC2)cc1,i,i,i,i,i,·,·,·,·,·,·,
CCOc1ncccc1C(=O)NCc1ccccc1,i,i,i,i,i,·,·,·,·,·,·,
COc1ccc2ccccc2c1CNC(C)CCc1ccccc1 (stereo not drawn),-7.8*,i,i,i,i,·,·,·,·,53%*,·,TRPC4 spec 2=34%*;TRPC4 spec=90%*;HEK293 MPD ctr 2-1=i;HEK293 MPD ctr-1=56%*

# Bioassay records from PubChem.
